Published values of several laboratories.
Cell line: HCT-116
Effect on: cell growth or viability

SMILES	assay	conditions	quantity	result
COc1nc(NCc2cn(-c3ccc(C(=O)Nc4ccc(F)cc4)cc3)nn2)nc(OC)n1	MTT	72 h	IC50	0.0341 µM
COc1ccc(-c2cc(-c3c(OC)cccc3OC)c3c(=O)n(C)c(=O)n(C)c3n2)cc1	MTT	48 h	IC50	5.44 µM
COc1cc2ncnc(Nc3ccc4c(c3)/C(=C/c3ccccc3)C(=O)N4C)c2cc1OC	MTT	–	IC50	6.67 µM
COc1ccc(C(=O)Nc2ccc(-n3cc(CNc4nc(OC)nc(OC)n4)nn3)cc2)cc1	MTT	72 h	IC50	0.0595 µM
COc1ccc(-c2cc(-c3ccccc3Cl)c3c(=O)[nH]c(=O)[nH]c3n2)cc1	MTT	48 h	IC50	13.4 µM
COc1nc(NCc2cn(-c3ccc(C(=O)Nc4ccccc4)cc3)nn2)nc(OC)n1	MTT	72 h	IC50	0.00087 µM
Cc1nc(Nc2ccc3c(c2)CC(=O)N3)c2ccccc2n1	MTT	–	IC50	12.3 µM
COc1ccc(-c2cc(-c3ccc(OC)cc3)c3c(=O)[nH]c(=O)[nH]c3n2)cc1	MTT	48 h	IC50	6.59 µM
Cc1nc(Nc2ccc3c(c2)/C(=C/c2ccccc2C)C(=O)N3)c2ccccc2n1	MTT	–	IC50	9.25 µM
Cc1ccc(-c2cc(-c3ccc(N(C)C)cc3)c3c(=O)n(C)c(=O)n(C)c3n2)cc1	MTT	48 h	IC50	12 µM
COc1cc2ncnc(Nc3ccc4c(c3)/C(=C/c3cccc(Cl)c3)C(=O)N4C)c2cc1OC	MTT	–	IC50	8.36 µM
COc1nc(NCc2cn(-c3ccc(NC(=O)c4ccccc4)cc3)nn2)nc(OC)n1	MTT	72 h	IC50	0.0608 µM
Cc1ccc(-c2cc(-c3ccc(Cl)c(F)c3)c3c(=O)n(C)c(=O)n(C)c3n2)cc1	MTT	48 h	IC50	21.4 µM
COc1nc(NCc2cn(-c3ccc(NC(=O)c4ccc([N+](=O)[O-])cc4)cc3)nn2)nc(OC)n1	MTT	72 h	IC50	0.0578 µM
Cc1nc(Nc2ccc3c(c2)/C(=C/c2ccccc2C)C(=O)N3C)c2ccccc2n1	MTT	–	IC50	20.6 µM
C=CC(=O)c1cccnc1Nc1cccc(C(F)(F)F)c1	CCK-8	72 h	GI50	34.9 µM
COc1nc(NCc2cn(-c3ccc(NC(=O)c4ccc(F)cc4)cc3)nn2)nc(OC)n1	MTT	72 h	IC50	0.0122 µM
CC(=NNC(=O)COc1ccc2c(C)c(Cc3ccccc3)c(=O)oc2c1C)c1ccc(Br)cc1	MTT	100 µg/mL	viability	33.6%
COc1ccc(-c2cc(-c3cc(OC)ccc3OC)c3c(=O)n(C)c(=O)n(C)c3n2)cc1	MTT	48 h	IC50	11.1 µM
COc1nc(NCc2cn(-c3ccc(C(=O)Nc4ccc([N+](=O)[O-])cc4)cc3)nn2)nc(OC)n1	MTT	72 h	IC50	0.059 µM
Cc1ccc(-c2cc(-c3ccc(N(C)C)cc3)c3c(=O)[nH]c(=O)[nH]c3n2)cc1	MTT	48 h	IC50	7.66 µM
COc1cccc2c1C(=O)c1c(O)c3c(c(O)c1C2=O)C[C@@](O)(C(=O)CO)C[C@@H]3O[C@H]1C[C@H](N)[C@H](O)[C@H](C)O1	MTT	72 h	IC50	0.83 µM
COc1cc2ncnc(N(C)c3ccc4c(c3)/C(=C/c3ccccc3)C(=O)N4C)c2cc1OC (mixture of isomers)	MTT	–	IC50	6.91 µM
Cc1ccc(-c2cc(-c3ccc(Cl)c(F)c3)c3c(=O)[nH]c(=O)[nH]c3n2)cc1	MTT	48 h	IC50	11.2 µM
O=C(O)c1cccnc1Nc1cccc(C(F)(F)F)c1	CCK-8	72 h	GI50	> 40 µM
Cc1nc(Nc2ccc3c(c2)/C(=C/c2ccccc2Cl)C(=O)N3)c2ccccc2n1	MTT	–	IC50	3.67 µM
